In PubChem BioAssay:
Records with an inconclusive call do not appear. The source made the active and inactive calls.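 How the source made its calls, unless noted: active means inhibition over a set limit, the all-compound mean plus 3 SD, in both replicate runs; inconclusive means over that limit in just one replicate run; inactive means at or under that limit in both runs.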

Experiments:
[1] = S. cerevisiae growth inhibition in permissive medium (OD615), pilot counter-assay for S. cerevisiae lifespan shortening project, permissive growth control (AID 705;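 active means growth inhibition above 25% in both replicates, a cutoff set 3 SD above the mean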); details: OD615, 24 h, at 10 µM, active compounds read high
How it was run: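 Material: engineered DeaD yeast; Compound: one dose 10 µM, DMSO 0.25% final; Detection: absorbance (optical density) at 615 nm; Buffer or medium: permissive raffinose/galactose medium; Timing: 24 h exposure, 30 °C.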

[2] = S. cerevisiae growth inhibition in restrictive medium, OD615, pilot screen, restrictive growth control, yeast lifespan reduction project (AID 706;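 active means growth inhibition above a set limit, 3 SD over mean compound inhibition, in both replicates, cut at about 43% in these data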;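 further: modified DeaD lifespan yeast strain shifted to restrictive glucose medium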); details: OD615, 48 h, at 10 µM, active compounds read high
How it was run: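 Buffer or medium: restrictive glucose medium (CSMM-D); test system: modified S. cerevisiae; doses: single dose of 10 µM compound final, 0.25% DMSO; schedule: 48 h compound exposure at 30 °C; detection: absorbance (optical density) measured at 615 nm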

[3] = doxorubicin toxicity protection in MRP-1 cells – H69AR cells, CellTiter-Glo, duplicate, MRP-1 activator project, pilot screen (AID 807;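 active means viability increase at or above a cutoff of the median across tested compounds plus 3 SD, cut at about 8.5% in these data, passing the limit was not always enough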;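 further: compound pretreatment 18-22 h then 72 h combined with doxorubicin; 0% = doxorubicin alone and 100% = vehicle without doxorubicin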); details: H69AR viability with doxorubicin, CellTiter-Glo luminescence; at 10 µM; active compounds read high
[4] = viability of HCT116 without oncogenic beta-catenin – human colon tumor cells, pilot screen (AID 823;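 active means cell viability at or below a set limit in both duplicate runs, the limit being the all-compound median minus 4 SD, cut at about 23% in these data, passing the limit was not always enough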;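 further: 0% = wells killed by 20 µM Hyamine and 100% = untreated DMSO cell wells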); details: HCT116 beta-catenin knockout viability, CellTiter-Glo, 60 h; at 10 µM; active compounds read low
[5] = viability of PTEN-null HCT116 cells – cell-based, HCT116 clonal line, CellTiter-Glo, pilot screen (AID 824;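 active means viability at or below 27.92% in each of two runs, the all-compound median minus 4 SD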;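 further: 0% = 20 µM Hyamine control and 100% = vehicle cell control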); details: HCT116 PTEN-deleted viability, 60 h, at 10 µM, active compounds read low
[6] = RAM pathway blockade in budding yeast – dse1pr::URA3 reporter, 5-FOA selection, pilot screen (AID 869);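 further: 0% = DMSO wells with no growth and 100% = 10 µM 1-NA-PP1 with full growth; RAM network block rescues cells from 5-FOA so hits raise OD615 growth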; details: S. cerevisiae dse1pr::URA3 5-FOA growth, OD615, 2 d; at 10 µM; active compounds read high; strain carries analog-sensitive mutant Cbk1 kinase
[7] = RAM signaling pathway blockade in yeast – S. cerevisiae, Pdr1DBD-CYC8 efflux-inhibited sensitized strain, primary screen (AID 1298;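 active means RAM network inhibition above 8.4% in each of two replicates, 3 SD over the compound average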;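 further: 0% = DMSO untreated cells without growth and 100% = 10 µM 1-NA-PP1 full growth; higher means more yeast growth rescued from 5-FOA killing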); details: S. cerevisiae cbk1-as DSE1-URA3 strain, 5-FOA growth OD615, 2 d; at 50 µM; active compounds read high

CCCc1nc(SCc2ccccn2)c2c(=O)n(C)c(=O)n(C)c2n1
inactive: growth inhibition [1] -3.14% | growth inhibition [2] -0.14% | viability increase [3] 1.81% | viability [4] 83.4% | viability [5] 85.4% | inhibition [6] 1.61% | RAM network inhibition [7] 5.45%

COC(=O)c1cn(NC(=O)c2ccncc2)c(=O)c2ccccc12
inactive: growth inhibition [1] -0.73% | growth inhibition [2] -19.7% | viability increase [3] -1.43% | viability [4] 98.3% | viability [5] 94.9% | inhibition [6] 0.87% | RAM network inhibition [7] 2.53%

Cc1ccc(SCCNC(=O)C(CO)(CO)CO)cc1
inactive: growth inhibition [1] 2.57% | growth inhibition [2] -1.61% | viability increase [3] -0.51% | viability [4] 101% | viability [5] 98.7% | inhibition [6] 0.935% | RAM network inhibition [7] 0.52%

CC12CCC(C(=O)Nc3ccccc3N3CCOCC3)(CC1=O)C2(C)C (stereo unspecified)
inactive: growth inhibition [1] -9.71% | growth inhibition [2] -14.9% | viability increase [3] -2.5% | viability [4] 90.3% | viability [5] 94.8% | inhibition [6] 0.715% | RAM network inhibition [7] 6.03%

Cc1ccccc1CSc1nnc(Cn2c(=O)sc3ccccc32)n1C
inactive: growth inhibition [1] -9.17% | growth inhibition [2] 11.4% | viability increase [3] 1.46% | viability [4] 95.6% | viability [5] 98.5% | inhibition [6] 1.81% | RAM network inhibition [7] 6.66%

Fc1cc2nc(-c3ccncc3)[nH]c2cc1F
inactive: growth inhibition [1] -7.19% | growth inhibition [2] -19.1% | viability increase [3] -1.54% | viability [4] 109% | viability [5] 94.6% | inhibition [6] 0.625% | RAM network inhibition [7] 2.24%

COc1ccc(C(c2sc3nc(C)nn3c2O)N2CCC(C(N)=O)CC2)cc1OC (stereo unspecified)
inactive: growth inhibition [1] -11.7% | growth inhibition [2] -16.2% | viability increase [3] -0.96% | viability [4] 99.7% | viability [5] 96.2% | inhibition [6] 1.54% | RAM network inhibition [7] 3.49%

CC(=O)Nc1nc2c(F)cccc2s1
inactive: growth inhibition [1] -14.9% | growth inhibition [2] -3% | viability increase [3] -2.43% | viability [4] 96.5% | viability [5] 91.2% | inhibition [6] 1.6% | RAM network inhibition [7] 7.94%

O=C(Nc1cccnc1)c1ccccc1F
inactive: growth inhibition [1] -7.93% | growth inhibition [2] 4.54% | viability increase [3] -0.03% | viability [4] 103% | viability [5] 103% | inhibition [6] 0.88% | RAM network inhibition [7] 2.95%

CC(=O)c1ccc(OCC(O)CN2C(C)CCCC2C)cc1 (stereo unspecified)
inactive: growth inhibition [1] -1.28% | growth inhibition [2] -5.97% | viability increase [3] -0.1% | viability [4] 97.8% | viability [5] 98.1% | inhibition [6] 0.78% | RAM network inhibition [7] 1.46%

CC(c1ccc(Br)cc1)N1CC23C=CC(O2)C(C(=O)O)C3C1=O (stereo unspecified)
inactive: growth inhibition [1] 0.305% | growth inhibition [2] 6.24% | viability increase [3] -0.16% | viability [4] 102% | viability [5] 99.7% | inhibition [6] 1.27% | RAM network inhibition [7] -1.25%

COC(=O)C1CCN(C(c2ccc(OC)c(OC)c2)c2sc3nc(C)nn3c2O)CC1 (stereo unspecified)
inactive: growth inhibition [1] 7.23% | growth inhibition [2] 4.6% | viability increase [3] 0.34% | viability [4] 109% | viability [5] 96.9% | inhibition [6] -1.08% | RAM network inhibition [7] 2.68%

Cc1noc(NS(=O)(=O)c2ccc(NC(=O)COc3ccc(Cl)cc3Cl)cc2)c1C
inactive: growth inhibition [1] -2.93% | growth inhibition [2] 10.8% | viability increase [3] -0.49% | viability [4] 100% | viability [5] 98.6% | inhibition [6] 2.39% | RAM network inhibition [7] 7.51%

Cc1cc(NS(=O)(=O)c2ccc(NC(=O)CCCC(=O)O)cc2)nc(C)n1
inactive: growth inhibition [1] -5.33% | growth inhibition [2] -3.05% | viability increase [3] -1.07% | viability [4] 102% | viability [5] 92.2% | inhibition [6] -0.135% | RAM network inhibition [7] 3.87%

Cc1ccc2c(CC(=O)O)coc2c1C
inactive: growth inhibition [1] 3.31% | growth inhibition [2] 33.3% | viability increase [3] -2.01% | viability [4] 88% | viability [5] 89.5% | inhibition [6] -0.555% | RAM network inhibition [7] -1.19%

O=C(c1cnn2ccccc12)N1CCc2ccccc21
inactive: growth inhibition [1] 0.67% | growth inhibition [2] -5.48% | viability increase [3] -2.13% | viability [4] 97.9% | viability [5] 91.9% | inhibition [6] 1.33% | RAM network inhibition [7] 1.54%

CCOC(=O)c1sc(NC(=O)C2CC2)nc1C
inactive: growth inhibition [1] -2.83% | growth inhibition [2] 0.375% | viability increase [3] 0.91% | viability [4] 99.6% | viability [5] 95.1% | inhibition [6] 0.595% | RAM network inhibition [7] -1.46%

Cc1ccc(-n2ncc3c(=O)[nH]c(SCC(=O)N4CCCCC4)nc32)cc1
inactive: growth inhibition [1] -4.04% | growth inhibition [2] 2.2% | viability increase [3] -4.87% | viability [4] 94.6% | viability [5] 92.1% | inhibition [6] 1.27% | RAM network inhibition [7] 0.05%

CCOc1ccc(N(CC(=O)O)S(=O)(=O)c2cccnc2)cc1
inactive: growth inhibition [1] -0.125% | growth inhibition [2] -2.17% | viability increase [3] 1.18% | viability [4] 94.4% | viability [5] 102% | inhibition [6] -0.27% | RAM network inhibition [7] 7.23%

COc1ccc(OC)c(NC(=O)C2CCCN2C(=O)C2CCC(C)CC2)c1 (stereo unspecified)
inactive: growth inhibition [1] -14.1% | growth inhibition [2] 6.52% | viability increase [3] -5.02% | viability [4] 88.5% | viability [5] 91.6% | inhibition [6] 0.895% | RAM network inhibition [7] -0.32%

Cc1cccc(Cn2c(N(C)Cc3ccccc3)nc3c2c(=O)[nH]c(=O)n3C)c1
inactive: growth inhibition [1] -0.355% | growth inhibition [2] -7.32% | viability increase [3] -2.61% | viability [4] 75.6% | viability [5] 64.8% | inhibition [6] 2.08% | RAM network inhibition [7] 2.26%

O=C(Nc1ccccc1)C1CC=CCC1C(=O)OCC1CCCO1 (stereo unspecified)
inactive: growth inhibition [1] -9.52% | growth inhibition [2] -20.7% | viability increase [3] 0.15% | viability [4] 102% | viability [5] 102% | inhibition [6] 2.69% | RAM network inhibition [7] 0.98%

CC1=C(C(=O)OC(C)C)C(c2c(O)ccc3ccccc23)NC(=O)N1 (stereo unspecified)
inactive: growth inhibition [1] 2.06% | growth inhibition [2] -6.33% | viability increase [3] -3.16% | viability [4] 93.9% | viability [5] 90.7% | inhibition [6] 1.88% | RAM network inhibition [7] 2.42%

c1ccc(-c2csc3ncn4cnnc4c23)cc1
inactive: growth inhibition [1] -7.59% | growth inhibition [2] 2.29% | viability increase [3] -1.06% | viability [4] 97.8% | viability [5] 91.4% | inhibition [6] 1.15% | RAM network inhibition [7] 2.91%

NC(=O)COc1ccc(=O)n(-c2ccccc2)n1
inactive: growth inhibition [1] 2.42% | growth inhibition [2] 4.29% | viability increase [3] 0.84% | viability [4] 107% | viability [5] 105% | inhibition [6] 1.23% | RAM network inhibition [7] 1.14%

COc1cc2[nH]c(=O)n(CCCC(=O)NCCc3ccccc3)c(=O)c2cc1OC
inactive: growth inhibition [1] -4.08% | growth inhibition [2] -7.02% | viability increase [3] -3.37% | viability [4] 99% | viability [5] 94.5% | inhibition [6] 3.42% | RAM network inhibition [7] 2.87%

CCC(C)C1C(C#N)=C(N)Oc2n[nH]c(-c3ccccc3)c21 (stereo unspecified)
inactive: growth inhibition [1] -4.81% | growth inhibition [2] -3.89% | viability increase [3] -2.23% | viability [4] 97.3% | viability [5] 94.3% | inhibition [6] 1.06% | RAM network inhibition [7] 5.9%

N#C/C(=C1/CCCCCN1)c1nnc2n1CCCCC2
inactive: growth inhibition [1] -8.48% | growth inhibition [2] 2.4% | viability increase [3] -1.1% | viability [4] 102% | viability [5] 101% | inhibition [6] 0.985% | RAM network inhibition [7] 3.24%

CCOC(=O)CSC1=C(C#N)C(c2ccccc2Cl)C(C(=O)OC)C(=O)N1 (stereo unspecified)
inactive: growth inhibition [1] -8.45% | growth inhibition [2] -0.68% | viability increase [3] -0.9% | viability [4] 90.3% | viability [5] 91.8% | inhibition [6] 0.14% | RAM network inhibition [7] 2.05%

CCn1c(=O)c2cc(C(=O)N3CCN(C(=O)c4ccco4)CC3)sc2c2ccccc21
inactive: growth inhibition [1] -1.96% | growth inhibition [2] -0.815% | viability increase [3] -3.68% | viability [4] 84% | viability [5] 86.3% | inhibition [6] 2.02% | RAM network inhibition [7] 7.64%

Cc1ccccc1C(=O)Nc1ccccc1
inactive: growth inhibition [1] -0.285% | growth inhibition [2] -2.05% | viability increase [3] -0.99% | viability [4] 96.1% | viability [5] 85.4% | inhibition [6] 0.28% | RAM network inhibition [7] 0.56%

Cc1ccc2c(c1)-c1c(cnn1CC(=O)N1CCCN(Cc3ccccc3F)C1)CO2
inactive: growth inhibition [1] -0.225% | growth inhibition [2] -1.89% | viability increase [3] -2.83% | viability [4] 88.9% | viability [5] 93.1% | inhibition [6] 1% | RAM network inhibition [7] 1.9%

Cc1c(NS(=O)(=O)CC23CCC(CC2=O)C3(C)C)c(=O)n(-c2ccccc2)n1C (stereo unspecified)
inactive: growth inhibition [1] 5.19% | growth inhibition [2] -4.44% | viability increase [3] -2.6% | viability [4] 99.5% | viability [5] 96.4% | inhibition [6] 2.22% | RAM network inhibition [7] 3.5%
